Assay results reported in PMC4303306 (Biochemistry, 2014).

Biological target: T1, wild-type mouse Shp2 catalytic domain (Mus musculus, UniProt P35235)
T1 sequence (P35235 224-539): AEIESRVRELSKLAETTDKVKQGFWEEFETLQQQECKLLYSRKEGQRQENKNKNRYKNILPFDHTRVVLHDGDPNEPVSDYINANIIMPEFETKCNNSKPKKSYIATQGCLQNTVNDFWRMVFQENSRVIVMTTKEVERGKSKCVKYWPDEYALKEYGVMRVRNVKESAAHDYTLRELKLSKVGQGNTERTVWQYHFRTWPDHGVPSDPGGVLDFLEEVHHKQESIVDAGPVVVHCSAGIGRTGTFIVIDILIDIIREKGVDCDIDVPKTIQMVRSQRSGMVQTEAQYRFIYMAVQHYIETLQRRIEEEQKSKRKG
Experiment: PTP inhibition assay with pNPP, wild-type Shp2 catalytic domain
Assay type: biochemical
Settings: 120 min incubation
Procedure, shortened: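 Catalytic-domain PTP (50 nM) was preincubated with test compound or vehicle for 120 min at 37 °C in PTP buffer (50 mM 3,3-dimethyl glutarate pH 7.0, 1 mM EDTA, 50 mM NaCl). It was then assayed at 37 °C with pNPP at the enzyme's previously determined KM, quenched with 5 M NaOH and read at 405 nm. Activity was normalized to controls, and IC50 came from a four-parameter logistic fit. For Shp2, β-mercaptoethanol (250 μM–1 mM) was also tested at 500 nM compound.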

Substance: fluorescein
- Shp2 inhibition (structure–activity comparison, Figure 2A): lack of Shp2 inhibition
